Source: PubChem (several laboratories)
TPT1 inhibitor = inhibitors of Candida albicans tRNA 2'-phosphotransferase TPT1. recombinant caTPT1, FP RNA substrate dephosphorylation. inhibition, % at 5 µM. 300,000 tested, 0.81% active. AID 1962;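 active means inhibition above the mean of all tested compounds plus 3 SD, set per screening campaign, cut at about 24% in these data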
HNF4A DNA FP = change in binding of human HNF4 alpha to DNA; P41235; HNF4a-FITC DNA binding, fluorescence polarization, 1 h; activity change, % at 10 µM; 360,000 tested, 0.3% active; AID 1224865; in the data active means activity change above about 30%, passing the limit was not always enough
Rpn11 block = inhibitors of human proteasome Rpn11. O00487. human 26S proteasome, Ub4-pepOG fluorescence polarization; 20S core pre-blocked with epoxomicin. calls only at 20 µM. 360,000 tested, 0.59% active;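 active means inhibition at 20 µM, scaled to each plate's controls, above about 33%, limit read from the data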
CSN deneddyl inh = CSN deneddylation inhibition; Purified CSN, SCF-Nedd8-OG deneddylation, fluorescence polarization; inhibition, % at 12.5 µM; 360,000 tested, 0.38% active;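 active means pattern-corrected inhibition above about 35%, with an unprinted fluorescence ratio check between 0.5 and 1.5, limit read from the data, passing the limit was not always enough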
Target sequence (Q92905 whole entry, looked up, one chain of several): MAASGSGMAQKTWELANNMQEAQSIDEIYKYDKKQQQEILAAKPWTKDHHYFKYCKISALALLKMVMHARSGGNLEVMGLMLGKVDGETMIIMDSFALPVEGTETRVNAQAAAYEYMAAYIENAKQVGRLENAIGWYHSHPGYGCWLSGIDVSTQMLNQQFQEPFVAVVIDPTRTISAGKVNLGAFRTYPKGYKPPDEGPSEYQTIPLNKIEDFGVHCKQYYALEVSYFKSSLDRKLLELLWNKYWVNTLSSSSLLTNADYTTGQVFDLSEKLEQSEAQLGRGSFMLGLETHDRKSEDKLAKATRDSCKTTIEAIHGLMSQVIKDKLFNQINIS
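Material: purified human Csn5 enzyme expressed in HEK293T cells / Medium: Tris buffer pH 7.5, NaCl, DTT, Tween-20, trehalose, ovalbumin / Compound dosing: 12.5 µM single point / Schedule: 90 min incubation of compound, enzyme and substrate at room temperature / Signal: fluorescence polarization of the substrate / Control set: no-enzyme wells high, enzyme-with-substrate wells low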
IDE inh = cellular human IDE inhibition; P14735; HEK cells, FAbetaB cleavage, fluorescence polarization; inhibition, % at 5.59 µM; 320,000 tested, 0.41% active; AID 434962;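 active means percent inhibition above the average of all tested compounds plus 3 SD, set per screening campaign, cut at about 16% in these data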;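 further: IDE supplied by intact live HEK cells; FP after avidin binding of uncleaved biotin substrate so inhibition keeps polarization high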
IDE cell activ = activators of human insulin-degrading enzyme in cells | P14735 | HEK cells, FAbeta-B cleavage, fluorescence polarization; 0% vehicle, 100% cell-free pure enzyme wells | activation, % at 5.96 µM | 340,000 tested, 0.073% active | AID 493087;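 active means activation above the mean of all tested compounds plus 3 SD, set per screening campaign, cut at about 17% in these data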
Rpn11 inh conf = Rpn11 inhibition confirmation, single concentration; shares compounds with Rpn11 block; purified human 26S proteasome, Ub4-pepOG fluorescence polarization; proteasome pretreated with epoxomicin; inhibition, % at 20 µM; 1,900 tested, 29% active; AID 602318
MMP-2 inh = MMP-2 (human) inhibition counter-screen. shares compounds with Rpn11 block. recombinant MMP-2, FRET peptide cleavage fluorescence. inhibition, % at 20 µM. 1,900 tested, 4% active. AID 602330;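 further: human MMP-2 activated beforehand with APMA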
Thrombin inh = counter-screen for RPN11 inhibitors: inhibition of bovine thrombin. 1,900 tested, 13% active. shares compounds with Rpn11 block. inhibition, % at 20 µM. bovine thrombin cleavage of Ub4-pepOG, fluorescence polarization;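 active means mean inhibition at least 40% at 20 µM, or signal 3 deviations below plate average, so some actives read negative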
Numbers stand for hits; 0 = inactive; - = no result given; + = active, no number. Hits are enriched below; roughly 1.7% of the tested compounds scored in any of these assays. Unless noted, no stated cut-off is given here; in the data, active means inhibition above about 40%; inactive means the rest.

SMILES | TPT1 inhibitor | HNF4A DNA FP | Rpn11 block | CSN deneddyl inh | IDE inh | IDE cell activ | Rpn11 inh conf | MMP-2 inh | Thrombin inh
COc1ccccc1NC(=O)C1=C(C)NC(=O)NC1c1ccccc1[N+](=O)[O-] (configuration not stated) | 0 | 0 | + | 0 | 0 | 0 | 0 | 0 | 0
C[C@H]1CN([C@@H](C)CO)S(=O)(=O)c2ccc(C#Cc3cccnc3)cc2O[C@@H]1CN(C)C(=O)Nc1ccc2c(c1)OCO2 | - | 0 | 0 | 0 | - | - | - | - | -
COC(=O)CSc1nnc(CNC(=O)c2ccccc2OC)n1C | 0 | 0 | 0 | 0 | 0 | 0 | - | - | -
O=C(Cc1cccs1)N(Cc1cccs1)C1(C(=O)NC2CCCC2)CCCCC1 | 0 | 0 | + | 0 | 0 | 0 | 0 | 0 | 0
Oc1c(C=Nc2cccnc2)sc2ccccc12 | 0 | 0 | 0 | 0 | 0 | 0 | - | - | -
Nc1ccc(-c2nc3ccccc3o2)cc1 | 0 | 0 | + | 0 | 0 | 0 | 0 | 0 | 0
C[C@@H]1O[C@@H](O[C@H]2[C@H](O[C@H]3C[C@]4(C)C(C[C@@H](O)C5C([C@]6(C)CC[C@@H](C(C)(C)O)O6)CC[C@]54C)[C@@]4(C)CC[C@H](O)C(C)(C)C34)O[C@H](CO)[C@@H](O)[C@@H]2O)[C@H](O)[C@H](O)[C@H]1O (some centres not stated) | - | 0 | 0 | 0 | 0 | 0 | - | - | -
CCOc1cccc2sc(NC(=O)c3ccc(Br)s3)nc12 | 0 | 0 | + | 0 | 0 | 0 | 0 | 0 | 0
COc1ccc(-n2nc(C(=O)NCC(=O)Nc3ccccn3)c3ccccc3c2=O)cc1Cl | - | 0 | + | 0 | - | 0 | 0 | 0 | 0
S=c1[nH]nc(-c2cc(-c3ccccc3)n[nH]2)n1/N=C/c1ccc(Cl)c(Cl)c1 | 0 | 0 | + | 72 | 0 | 0 | 55 | 0 | 0
CC(=O)N(/N=C1\Sc2ccccc2C1=O)c1ccccc1C | 0 | 0 | + | 0 | 0 | 0 | 0 | 0 | 0
O=C(Nc1ccccc1-c1nnc(SCc2ccc(Cl)cc2)o1)c1ccccc1 | 0 | 0 | + | 0 | 0 | 0 | 0 | 0 | 0
O=[N+]([O-])c1ccc(Sc2cccc3cccnc23)c([N+](=O)[O-])c1 | 0 | 0 | + | 0 | 0 | 0 | 57 | 0 | 0
COc1cc(/C=C2\SC(=Nc3c(C)n(C)n(-c4ccccc4)c3=O)NC2=O)ccc1O | - | 0 | + | 0 | - | 0 | 0 | 0 | 0
CCOC(=O)C1=C(COC(=O)COc2cccc(C)c2C)NC(=O)NC1C (configuration not stated) | - | 0 | 0 | 0 | 0 | 0 | - | - | -
COC(=O)CN(c1ccc(OCc2ccccc2)cc1)S(C)(=O)=O | 0 | 0 | 0 | 0 | 0 | 0 | - | - | -
CCN(CC)CCCNC(=O)c1nn(-c2cccc(OC)c2)c(=O)c2ccccc12 | 0 | 0 | 0 | 0 | 0 | 0 | - | - | -
COc1ccc(-c2ccc(/C=C3/C(=N)N4C=CSC4=NC3=O)o2)c([N+](=O)[O-])c1 | 0 | 0 | + | 0 | 0 | 0 | 0 | 0 | 0
Cn1ccnc1SCCNC(=O)CCc1nnc(CCCCc2ccccc2)o1 | 0 | 0 | 0 | 0 | 0 | 0 | - | - | -
CCc1ccc(C(=O)NNc2ccc(Cl)cc2)cc1 | 0 | 0 | + | 0 | 0 | 0 | 0 | 0 | 0
COC(=O)c1ccc(COc2cccc3c2CCN(Cc2ccccc2)C3=O)o1 | 0 | 0 | 0 | 0 | 0 | 0 | - | - | -
O=C1NC(=S)S/C1=C\c1cc2ccccc2nc1N1CCCCC1 | 0 | 0 | + | 0 | 0 | 0 | 74 | 0 | 46
CN(CC(=O)Nc1nccs1)S(=O)(=O)c1ccc(F)cc1 | 0 | 0 | + | 0 | 0 | 0 | 0 | 0 | 0
S=c1[nH]ncn1/N=C/c1ccc(Br)cc1 | 0 | 0 | 0 | 0 | 0 | 0 | - | - | -
COc1ccc(C(=O)NCCc2ccccc2)cc1OC | 0 | 0 | 0 | 0 | 0 | 0 | - | - | -
CCCN1C(=O)/C(=C/c2ccc(OCC(=O)OCC)cc2)NC1=S | - | 0 | 0 | 0 | - | 0 | - | - | -
CC1CCC(NC(=O)CCS(=O)(=O)c2ccc3c(c2)NC(=O)CO3)CC1 (configuration not stated) | 0 | 0 | 0 | 0 | 0 | 0 | - | - | -
